Results gathered from unrelated publications.
Lines come from different studies, so protocols differ.
Target: Macrophage-stimulating protein receptor (MST1R, Homo sapiens, UniProt Q04912)

| SMILES | assay | setting | endpoint | value |
| --- | --- | --- | --- | --- |
| C#Cc1n[nH]c2c(-c3cn([C@@H](C)c4ccccc4)c(=O)[nH]c3=O)cc(F)cc12 | enzyme activity, inhibitor | 0.1 µM | inhibition | 38.6% |
| COc1ncccc1-c1cnn2ccc(N3CCN(C(=O)OC(C)C)CC3)nc12 | binding, competition with immobilised ligand | 1 µM | remaining binding | 100% |
| Cn1cncc1[C@@](O)(COc1ccc(C#N)cc1-c1ccc(OC(F)(F)F)cc1)c1ccc(C#N)cc1 | cell-free assay, competition with immobilised ligand | 1 µM | remaining binding | 100% |
| Cn1cc(-c2cccc(N3CCc4c(sc5c4CC(C)(C)C5)C3=O)c2CO)cc(Nc2ccncn2)c1=O | enzyme activity, inhibitor | 1 µM | inhibition | 11% |
| O=c1[nH]c2ccccc2n1C1CCN(Cc2ccc(-c3[nH]c4cc5ncnc5cc4nc3-c3ccccc3)cc2)CC1 | cell-free assay | 0.5 µM | remaining signal | 111% |
| Cc1nn(C)cc1-c1nc2c(N3CCN(Cc4ccc(Cl)cc4)CC3)c(Cl)cnc2[nH]1 | binding, competition with immobilised ligand | 1 µM | remaining binding | 100% |
| CC(C)(C)c1cc(C=C(C#N)C#N)cc(Br)c1O | enzyme activity, inhibitor | 0.5 µM | remaining activity | 105% |
| Cn1cc(-c2cc(F)cc(N3CCn4c(cc5c4CCCC5)C3=O)c2CO)cc(Nc2ccc(N3CCN(C4COC4)CC3)cn2)c1=O | enzyme activity, inhibitor | 0.1 µM | inhibition | 8% |
| N#CC1(c2ccccn2)CCN(Cc2cc(C(=O)O)c(=O)n3ccccc23)CC1 | cell-free assay, competition with immobilised ligand | 1 µM | remaining binding | 100% |
| C#Cc1n[nH]c2c(-c3cn([C@@H](C)c4ccccn4)c(=O)[nH]c3=O)cc(F)cc12 | enzyme activity, inhibitor | 0.1 µM | inhibition | 47.6% |
| COc1cc(Nc2ncc(F)c(Nc3ccc4c(n3)NC(=O)C(C)(C)O4)n2)cc(OC)c1OC | binding, competition with immobilised ligand | 10 µM | inhibition | 100% |
